In the M2OR odorant receptor database:

Columns and labels:
Settings in all cases: stereoisomer not certain
OR1A1 (Homo sapiens) = molecular target: T1, OR1A1 (Homo sapiens) (UniProt Q9P1Q5)
T1 sequence (whole entry): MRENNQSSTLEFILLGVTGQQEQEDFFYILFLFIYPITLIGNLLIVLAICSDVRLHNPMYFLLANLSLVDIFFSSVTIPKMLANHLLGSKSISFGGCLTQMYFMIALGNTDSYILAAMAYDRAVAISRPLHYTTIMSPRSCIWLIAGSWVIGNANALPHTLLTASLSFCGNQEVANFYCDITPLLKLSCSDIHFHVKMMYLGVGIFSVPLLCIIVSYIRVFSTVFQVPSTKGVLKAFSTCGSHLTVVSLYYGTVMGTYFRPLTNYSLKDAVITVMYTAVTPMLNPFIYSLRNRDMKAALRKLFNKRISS
How it was run: (§1)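 Whether a receptor–molecule pair is responsive (active) rests on the original authors' judgment that its measured signal was statistically different from baseline. Pairs without that judgment are non-responsive (inactive). Sources used varied assay methods, commonly transient luciferase assays in mammalian cell lines.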

OR13H1 (Homo sapiens) = molecular target: T2, OR13H1 (Homo sapiens) (UniProt Q8NG92)
T2 sequence (whole entry): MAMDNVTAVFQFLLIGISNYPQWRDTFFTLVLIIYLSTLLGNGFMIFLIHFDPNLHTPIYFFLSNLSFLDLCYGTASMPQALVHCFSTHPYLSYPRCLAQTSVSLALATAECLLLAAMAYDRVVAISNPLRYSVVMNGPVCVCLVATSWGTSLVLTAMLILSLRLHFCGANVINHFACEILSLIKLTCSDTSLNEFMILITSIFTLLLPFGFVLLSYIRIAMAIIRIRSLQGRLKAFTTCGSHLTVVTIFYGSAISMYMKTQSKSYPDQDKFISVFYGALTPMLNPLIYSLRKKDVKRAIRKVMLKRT
How it was run: as §1

OR13J1 (Homo sapiens) = molecular target: T3, OR13J1 (Homo sapiens) (UniProt Q8NGT2)
T3 sequence (whole entry): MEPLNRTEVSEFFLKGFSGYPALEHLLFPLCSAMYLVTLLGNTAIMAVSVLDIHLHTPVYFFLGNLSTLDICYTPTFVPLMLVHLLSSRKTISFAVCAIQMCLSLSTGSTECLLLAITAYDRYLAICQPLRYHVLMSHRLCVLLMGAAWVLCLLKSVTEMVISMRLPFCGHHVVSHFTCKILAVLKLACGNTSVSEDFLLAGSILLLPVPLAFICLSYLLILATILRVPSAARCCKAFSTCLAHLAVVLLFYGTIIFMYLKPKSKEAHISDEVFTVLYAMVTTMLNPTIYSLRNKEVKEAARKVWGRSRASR
How it was run: as §1

OR14A16 (Homo sapiens) = molecular target: T4, OR14A16 (Homo sapiens) (UniProt Q8NHC5)
T4 sequence (whole entry): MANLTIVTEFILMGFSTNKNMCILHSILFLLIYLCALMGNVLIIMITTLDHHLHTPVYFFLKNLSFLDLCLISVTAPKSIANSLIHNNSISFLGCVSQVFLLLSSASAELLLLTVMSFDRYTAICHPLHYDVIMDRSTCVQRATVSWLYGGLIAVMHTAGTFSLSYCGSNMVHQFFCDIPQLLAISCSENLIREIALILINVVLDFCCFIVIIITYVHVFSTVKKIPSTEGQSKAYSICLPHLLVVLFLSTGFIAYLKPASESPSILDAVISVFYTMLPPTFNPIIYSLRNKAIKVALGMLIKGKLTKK
How it was run: as §1

OR14A2 (Homo sapiens) = molecular target: T5, OR14A2 (Homo sapiens) (UniProt Q96R54)
T5 sequence (whole entry): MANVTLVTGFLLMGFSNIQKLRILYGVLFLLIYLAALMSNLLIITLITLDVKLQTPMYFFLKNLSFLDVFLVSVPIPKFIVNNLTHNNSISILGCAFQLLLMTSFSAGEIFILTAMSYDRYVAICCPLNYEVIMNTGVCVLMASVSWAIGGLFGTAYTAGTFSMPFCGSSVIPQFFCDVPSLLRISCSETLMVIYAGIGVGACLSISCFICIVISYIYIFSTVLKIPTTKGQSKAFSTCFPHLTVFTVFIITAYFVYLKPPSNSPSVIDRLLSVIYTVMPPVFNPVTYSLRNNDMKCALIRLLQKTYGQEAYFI
How it was run: as §1

OR14C36 (Homo sapiens) = molecular target: T6, OR14C36 (Homo sapiens) (UniProt Q8NHC7)
T6 sequence (whole entry): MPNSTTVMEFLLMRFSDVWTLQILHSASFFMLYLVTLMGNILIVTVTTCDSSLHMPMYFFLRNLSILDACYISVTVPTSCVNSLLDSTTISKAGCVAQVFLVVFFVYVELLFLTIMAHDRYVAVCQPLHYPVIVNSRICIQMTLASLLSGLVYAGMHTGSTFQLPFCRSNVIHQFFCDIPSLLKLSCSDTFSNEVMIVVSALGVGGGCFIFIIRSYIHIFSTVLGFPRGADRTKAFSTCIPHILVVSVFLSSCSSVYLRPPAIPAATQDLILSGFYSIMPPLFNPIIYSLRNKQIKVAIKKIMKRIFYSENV
How it was run: as §1

OR14I1 (Homo sapiens) = molecular target: T7, OR14I1 (Homo sapiens) (UniProt A6ND48)
T7 sequence (whole entry): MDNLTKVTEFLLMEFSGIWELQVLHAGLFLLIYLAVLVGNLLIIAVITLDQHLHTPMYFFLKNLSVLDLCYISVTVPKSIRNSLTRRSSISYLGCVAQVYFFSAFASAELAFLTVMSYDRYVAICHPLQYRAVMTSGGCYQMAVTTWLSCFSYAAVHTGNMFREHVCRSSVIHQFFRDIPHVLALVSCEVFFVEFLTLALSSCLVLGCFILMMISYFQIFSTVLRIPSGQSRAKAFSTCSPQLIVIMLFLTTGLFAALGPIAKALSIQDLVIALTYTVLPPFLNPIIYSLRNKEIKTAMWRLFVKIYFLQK
How it was run: as §1

OR14J1 (Homo sapiens) = molecular target: T8, OR14J1 (Homo sapiens) (UniProt Q9UGF5)
T8 sequence (whole entry): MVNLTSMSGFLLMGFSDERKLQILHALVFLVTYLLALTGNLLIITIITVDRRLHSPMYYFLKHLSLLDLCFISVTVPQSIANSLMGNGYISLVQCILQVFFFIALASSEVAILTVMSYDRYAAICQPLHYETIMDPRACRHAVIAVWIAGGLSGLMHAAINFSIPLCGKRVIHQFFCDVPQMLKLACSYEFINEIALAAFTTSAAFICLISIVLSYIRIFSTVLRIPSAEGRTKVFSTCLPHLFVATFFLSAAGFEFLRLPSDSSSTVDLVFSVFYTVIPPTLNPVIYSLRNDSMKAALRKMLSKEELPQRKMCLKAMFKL
How it was run: as §1

OR14K1 (Homo sapiens) = molecular target: T9, OR14K1 (Homo sapiens) (UniProt Q8NGZ2)
T9 sequence (whole entry): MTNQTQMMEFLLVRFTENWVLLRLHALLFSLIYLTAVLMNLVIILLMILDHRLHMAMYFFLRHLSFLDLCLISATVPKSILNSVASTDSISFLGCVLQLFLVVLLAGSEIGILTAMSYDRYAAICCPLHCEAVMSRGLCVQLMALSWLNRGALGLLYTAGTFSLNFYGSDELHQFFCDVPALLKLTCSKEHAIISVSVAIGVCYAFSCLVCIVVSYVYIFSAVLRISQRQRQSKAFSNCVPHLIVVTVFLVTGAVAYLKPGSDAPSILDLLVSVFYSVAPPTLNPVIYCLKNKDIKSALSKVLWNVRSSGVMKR
How it was run: as §1

OR1A1 A154T N155S = test system: OR1A1 A154T N155S
How it was run: as §1
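Further: active if original authors judged signal statistically different from baseline.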

## CCCCCCC=CC=O
OR1A1 (Homo sapiens)
  odorant receptor agonist call: inactive

## Cc1cccc(C)c1O
OR1A1 (Homo sapiens)
  odorant receptor agonist call: inactive

## CC(=O)c1ccc(C)cc1
OR1A1 (Homo sapiens)
  odorant receptor agonist call: inactive

## CC(=O)Oc1ccccc1
OR1A1 (Homo sapiens)
  odorant receptor agonist call: inactive

## CCOC(C)OCC
OR1A1 (Homo sapiens)
  odorant receptor agonist call: inactive

## CC(C)=CCCC(C)=CC#N
OR1A1 (Homo sapiens)
  odorant receptor agonist call: inactive

## CC1CCCCCCCCCCCCC(=O)C1 (centres undefined)
OR13H1 (Homo sapiens)
  odorant receptor agonist call: inactive
OR13J1 (Homo sapiens)
  odorant receptor agonist call: inactive
OR14A16 (Homo sapiens)
  odorant receptor agonist call: inactive
OR14A2 (Homo sapiens)
  odorant receptor agonist call: inactive
OR14C36 (Homo sapiens)
  odorant receptor agonist call: inactive
OR14I1 (Homo sapiens)
  odorant receptor agonist call: inactive
OR14J1 (Homo sapiens)
  odorant receptor agonist call: inactive
OR14K1 (Homo sapiens)
  odorant receptor agonist call: inactive
OR1A1 (Homo sapiens)
  odorant receptor agonist call: active

## CC(CO)CS (centres undefined)
OR13H1 (Homo sapiens)
  odorant receptor agonist call: inactive
OR13J1 (Homo sapiens)
  odorant receptor agonist call: inactive
OR14A16 (Homo sapiens)
  odorant receptor agonist call: inactive
OR14A2 (Homo sapiens)
  odorant receptor agonist call: inactive
OR14C36 (Homo sapiens)
  odorant receptor agonist call: inactive
OR14I1 (Homo sapiens)
  odorant receptor agonist call: inactive
OR14J1 (Homo sapiens)
  odorant receptor agonist call: active
OR14K1 (Homo sapiens)
  odorant receptor agonist call: inactive
OR1A1 (Homo sapiens)
  odorant receptor agonist call: inactive

## CCC(=O)C(=O)CC
OR1A1 (Homo sapiens)
  odorant receptor agonist call: inactive

## CCCCC(=O)OCC
OR1A1 (Homo sapiens)
  odorant receptor agonist call: inactive

## CCC1OC(C)=C(O)C1=O (centres undefined)
OR13H1 (Homo sapiens)
  odorant receptor agonist call: inactive
OR13J1 (Homo sapiens)
  odorant receptor agonist call: inactive
OR14A16 (Homo sapiens)
  odorant receptor agonist call: inactive
OR14A2 (Homo sapiens)
  odorant receptor agonist call: inactive
OR14C36 (Homo sapiens)
  odorant receptor agonist call: inactive
OR14I1 (Homo sapiens)
  odorant receptor agonist call: inactive
OR14J1 (Homo sapiens)
  odorant receptor agonist call: inactive
OR14K1 (Homo sapiens)
  odorant receptor agonist call: inactive
OR1A1 (Homo sapiens)
  odorant receptor agonist call: inactive

## CCC1OC(=O)C(O)=C1C (centres undefined)
OR13H1 (Homo sapiens)
  odorant receptor agonist call: inactive
OR13J1 (Homo sapiens)
  odorant receptor agonist call: inactive
OR14A16 (Homo sapiens)
  odorant receptor agonist call: inactive
OR14A2 (Homo sapiens)
  odorant receptor agonist call: inactive
OR14C36 (Homo sapiens)
  odorant receptor agonist call: inactive
OR14I1 (Homo sapiens)
  odorant receptor agonist call: inactive
OR14J1 (Homo sapiens)
  odorant receptor agonist call: inactive
OR14K1 (Homo sapiens)
  odorant receptor agonist call: inactive
OR1A1 (Homo sapiens)
  odorant receptor agonist call: inactive

## Cc1c[nH]c2ccccc12
OR1A1 (Homo sapiens)
  odorant receptor agonist call: inactive

## CC(CC=O)CCCC(C)(C)O (centres undefined)
OR1A1 (Homo sapiens)
  odorant receptor agonist call: active

## Cc1cnc(C)c(C)n1
OR13H1 (Homo sapiens)
  odorant receptor agonist call: inactive
OR13J1 (Homo sapiens)
  odorant receptor agonist call: inactive
OR14A16 (Homo sapiens)
  odorant receptor agonist call: inactive
OR14A2 (Homo sapiens)
  odorant receptor agonist call: inactive
OR14C36 (Homo sapiens)
  odorant receptor agonist call: inactive
OR14I1 (Homo sapiens)
  odorant receptor agonist call: inactive
OR14J1 (Homo sapiens)
  odorant receptor agonist call: inactive
OR14K1 (Homo sapiens)
  odorant receptor agonist call: inactive
OR1A1 (Homo sapiens)
  odorant receptor agonist call: inactive

## CCC=CCCOC(C)=O
OR1A1 (Homo sapiens)
  odorant receptor agonist call: inactive

## CCCCC(=O)CC
OR1A1 (Homo sapiens)
  odorant receptor agonist call: active

## CC12CCC(CC1=O)C2(C)C (centres undefined)
OR1A1 (Homo sapiens)
  odorant receptor agonist call: inactive

## O=C(c1ccccc1)c1ccccc1
OR1A1 (Homo sapiens)
  odorant receptor agonist call: active

## CCCCCCCCC=CC=O
OR1A1 (Homo sapiens)
  odorant receptor agonist call: inactive

## CC(=O)CC(=O)CC(C)C
OR1A1 (Homo sapiens)
  odorant receptor agonist call: active

## C=C(C)C1CCC(C)C(=O)C1 (centres undefined)
OR1A1 (Homo sapiens)
  odorant receptor agonist call: active

## CCCCCC=CCCC=O
OR1A1 (Homo sapiens)
  odorant receptor agonist call: active

## C=CC(C)=CCC=C(C)CCC=C(C)C
OR1A1 (Homo sapiens)
  odorant receptor agonist call: inactive

## CCCCCCC(C)=O
OR1A1 (Homo sapiens)
  odorant receptor agonist call: active

## Cc1ccc(O)cc1
OR1A1 (Homo sapiens)
  odorant receptor agonist call: inactive

## CC(=O)C(C)O (centres undefined)
OR1A1 (Homo sapiens)
  odorant receptor agonist call: inactive

## CCCc1ccc(O)c(OC)c1
OR1A1 (Homo sapiens)
  odorant receptor agonist call: inactive

## CC(C)=CC1CC(C)CCO1 (centres undefined)
OR1A1 (Homo sapiens)
  odorant receptor agonist call: inactive

## CCCC(=O)OCC
OR1A1 (Homo sapiens)
  odorant receptor agonist call: inactive

## CC1=CCC(C(C)(C)S)CC1 (centres undefined)
OR1A1 (Homo sapiens)
  odorant receptor agonist call: inactive

## C=Cc1ccc(O)cc1
OR1A1 (Homo sapiens)
  odorant receptor agonist call: inactive

## CC(C)(S)CCOC=O
OR1A1 (Homo sapiens)
  odorant receptor agonist call: inactive

## CC(C)CC=O
OR1A1 (Homo sapiens)
  odorant receptor agonist call: inactive

## CSCSC
OR1A1 (Homo sapiens)
  odorant receptor agonist call: inactive

## CCOC(=O)CCSC
OR1A1 (Homo sapiens)
  odorant receptor agonist call: inactive

## COC(=O)C=Cc1ccccc1
OR1A1 (Homo sapiens)
  odorant receptor agonist call: inactive

## CC(C)c1ccc(C=O)cc1
OR1A1 (Homo sapiens)
  odorant receptor agonist call: inactive

## CCCCCCCCS
OR1A1 (Homo sapiens)
  odorant receptor agonist call: active

## CCOC(=O)CCC(C)C
OR1A1 (Homo sapiens)
  odorant receptor agonist call: inactive

## CC1(C)C2CC=C(C=O)C1C2 (centres undefined)
OR1A1 (Homo sapiens)
  odorant receptor agonist call: inactive

## CCCCCC=O
OR1A1 (Homo sapiens)
  odorant receptor agonist call: inactive

## O=C([O-])CCC(=O)[O-].[H+].[H+]
OR1A1 (Homo sapiens)
  odorant receptor agonist call: inactive

## CCc1ncc(C)nc1CC
OR1A1 (Homo sapiens)
  odorant receptor agonist call: inactive

## CCCCCC1CCCC(=O)O1 (centres undefined)
OR1A1 (Homo sapiens)
  odorant receptor agonist call: inactive

## c1ccccc1
OR1A1 (Homo sapiens)
  odorant receptor agonist call: inactive

## CCCCCCCO
OR1A1 (Homo sapiens)
  odorant receptor agonist call: active

## CCC(=O)C1=NCCC1
OR1A1 (Homo sapiens)
  odorant receptor agonist call: inactive

## CCCCCOC(=O)CCCCC
OR1A1 (Homo sapiens)
  odorant receptor agonist call: inactive

## CC(=O)OCC=C(C)C
OR1A1 (Homo sapiens)
  odorant receptor agonist call: inactive

## CCCCCCCCCS
OR1A1 (Homo sapiens)
  odorant receptor agonist call: active

## CCCCCCC(=O)[O-].[H+]
OR1A1 (Homo sapiens)
  odorant receptor agonist call: inactive

## CCCC(S)CCO (centres undefined)
OR1A1 (Homo sapiens)
  odorant receptor agonist call: inactive

## CC(C)=CCCC(C)CCO (centres undefined)
OR1A1 A154T N155S
  odorant receptor agonist call: active
